“Also recorded” adds a separate entry of the source. Some results are limits rather than exact numbers.

Data on seven compounds can be found in article PMC2993511 (Biochemical pharmacology, 2010).

One experiment has as its system Naïve CHO cells. Description: [35S]GTPγS binding in naïve CHO cells. The note with it: not transfected with MOR or DOR, data not shown. It is filed as biochemical, Chinese hamster. The gist of the method: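 Untransfected CHO cell membranes, a receptor-free control. Tested with 0.1 nM [35S]GTPγS and 3 μM GDP in HEPES pH 7.4 buffer at 30°C. Extract and DAMGO were added. Nonspecific binding was subtracted using 10 μM unlabeled GTPγS. Read-out was filtration plus scintillation counting.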
For orientation: GTPγS resists hydrolysis and so accumulates on activated G proteins.

The target of experiment [1] is T1, DOR (Homo sapiens, UniProt P41143). Description: Receptor binding assay, displacement of [3H]deltorphin. In general terms: In a radioligand displacement assay an active substance lowers the binding of a labelled ligand.
T1 sequence (P41143 whole entry): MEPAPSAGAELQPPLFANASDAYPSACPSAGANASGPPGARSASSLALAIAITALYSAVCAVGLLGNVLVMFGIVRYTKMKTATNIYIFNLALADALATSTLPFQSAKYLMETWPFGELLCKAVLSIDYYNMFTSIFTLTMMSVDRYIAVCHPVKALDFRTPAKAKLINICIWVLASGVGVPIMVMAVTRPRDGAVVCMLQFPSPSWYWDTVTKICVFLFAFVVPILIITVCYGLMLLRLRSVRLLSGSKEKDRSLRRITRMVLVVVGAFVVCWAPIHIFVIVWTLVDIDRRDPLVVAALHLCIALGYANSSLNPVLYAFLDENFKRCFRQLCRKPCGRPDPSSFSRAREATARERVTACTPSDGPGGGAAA
In experiment [2] the target is T2, MOR (Homo sapiens, UniProt P35372). Put plainly: Receptor binding assay, displacement of [3H]DAMGO.
T2 sequence (P35372 whole entry): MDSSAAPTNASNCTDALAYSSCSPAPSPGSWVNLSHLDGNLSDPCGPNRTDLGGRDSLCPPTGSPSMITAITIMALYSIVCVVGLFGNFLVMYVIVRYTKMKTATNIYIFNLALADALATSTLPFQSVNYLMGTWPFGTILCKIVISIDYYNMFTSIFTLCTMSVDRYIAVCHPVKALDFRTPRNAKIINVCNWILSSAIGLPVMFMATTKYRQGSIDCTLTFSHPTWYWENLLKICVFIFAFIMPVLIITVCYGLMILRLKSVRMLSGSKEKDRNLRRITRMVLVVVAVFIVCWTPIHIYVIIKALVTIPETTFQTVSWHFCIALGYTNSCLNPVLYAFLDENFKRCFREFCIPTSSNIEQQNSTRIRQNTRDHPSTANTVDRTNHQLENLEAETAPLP
The target in experiment [3] is T2, MOR. Description: [35S]GTPγS binding assay, CHO-MOR membranes. It is filed as biochemical. The gist of the method: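 Human MOR stably expressed in CHO cells (G418 selection); membranes homogenised on ice and spun at 20,000 g. 20 μg protein incubated with 0.1 nM [35S]GTPγS, 3 μM GDP, Mg2+ and Na+ in HEPES pH 7.4, 1 hr, 30°C. DAMGO was the positive control. Nonspecific binding was taken with 10 μM unlabeled GTPγS. Filter-bound radioactivity was counted and expressed as percent stimulation above basal.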

The target in experiment [4] is T1, DOR. Description: [35S]GTPγS binding assay, CHO-DOR membranes. It is filed as biochemical.

For `C=CCN1C[C@H](C)N([C@H](c2ccc(C(=O)N(CC)CC)cc2)c2cccc(OC)c2)C[C@H]1C` [SNC-80], in the experiment on Naïve CHO cells, the “stimulation of [35S]GTPγS binding in naïve CHO cells” value is reported as “not stimulated”.
As a reminder, the IC50 is the concentration that gives 50% inhibition. High values mean a need for much substance, low ones inhibition by little substance. For orientation: Ki means a dissociation constant, usually derived from enzyme kinetics or from competition with a known ligand. The low end stands for a stronger hold on the target, the high end for a looser hold on the target. The compound `O=c1cc(-c2ccc(O)cc2)oc2cc(O)cc(O)c12` [apigenin] came in with a half-inhibitory concentration (IC50) at DOR [1] greater than 50 µM. Besides, on MOR [2], the IC50 turned out to be 35.8 ± 7.81 µM and the affinity, expressed as Ki, was 16.2 ± 3.16 µM.
As a reminder, the EC50 is the concentration giving half of the maximal effect. Read a low EC50 as an effect from little substance. One may read the Emax as the greatest response seen or fitted, relative to the assay's reference. On DOR [1], `COc1ccc(-c2oc3cc(OC)c(OC)c(O)c3c(=O)c2OC)cc1O` [casticin] displayed an IC50 of 2.05 ± 0.631 µM and an inhibition constant (Ki) of 1.29 ± 0.44 µM. Further, the “activation of MOR” value on MOR [3] was “did not activate”. At MOR [2], the 50% inhibitory concentration (IC50) is 2.84 ± 0.707 µM and the affinity, expressed as Ki, was 1.14 ± 0.167 µM. The compound further came in with an EC50 at DOR [4] of 15.3 ± 6.32 µM. For the same compound, at DOR [4] (read-out: DOR Emax, stimulation of [35S]GTPγS binding), the Emax stood at 74.6 ± 18.2%.
On DOR [1], `COc1c(-c2ccc(O)cc2)oc2cc(O)cc(O)c2c1=O` [isokaempferide] yielded an IC50 of 22.8 ± 14 µM and an inhibition constant Ki of 12.9 ± 7.92 µM. Moreover, the “affinity for MOR” value on MOR [2] is recorded as “no significant affinity”.
Turning to `O=c1cc(-c2ccc(O)c(O)c2)oc2cc(O)cc(O)c12` [luteolin], the IC50 at DOR [1] turned out to be 16.8 ± 4.87 µM; at MOR [2], 43.3 ± 13.2 µM. For the same compound, the figures for the Ki on DOR [1] and at MOR [2] were 9.53 ± 2.73 µM and 13.4 ± 4.06 µM, respectively.
On to “N,N-diallyl-Tyr-Aib-Aib-Phe-Leu-OH [ICI 174,864, reference compound]”, for which the “effect on casticin stimulated [35S]GTPγS binding” value at DOR [4] (casticin 10 and 50 μM, ICI 174,864 10 μM) is “inhibited; also recorded: blocked”.
For “[D-Ala^2,N-MePhe^4-Glyol^5]enkephalin [DAMGO]”, the “stimulation of [35S]GTPγS binding in naïve CHO cells” value in the experiment on Naïve CHO cells is given as “not stimulated”.
